Screening results deposited in PubChem by The Scripps Research Institute Molecular Screening Center.
Rows were chosen to be rich in hits. Some 2.6% of all compounds tested hit in one or more screens of this group.
SIAE primary = human SIAE inhibition, primary screen; inhibition, % at 9.66 µM; SIAE FP-Rh probe binding, fluorescence polarization; Q9HAT2; AID 1053197; 370,000 tested, 0.69% active;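 active = inhibition above a cutoff: mean of compounds within the control limits plus 3 SD of those, cut at about 17% in these data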;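 note: 0% = plate median of compound wells and 100% = probe without SIAE protein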
PRMT1 FP inh = blocks human protein arginine methyltransferase 1. 370,000 tested, 1.3% active. Q99873. recombinant PRMT1, activity-based probe fluorescence polarization. inhibition, % at 2.79 µM;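 active = inhibition above about 21% made by adding two undisclosed values, limit read from the data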
Target sequence (Q99873 whole entry, looked up): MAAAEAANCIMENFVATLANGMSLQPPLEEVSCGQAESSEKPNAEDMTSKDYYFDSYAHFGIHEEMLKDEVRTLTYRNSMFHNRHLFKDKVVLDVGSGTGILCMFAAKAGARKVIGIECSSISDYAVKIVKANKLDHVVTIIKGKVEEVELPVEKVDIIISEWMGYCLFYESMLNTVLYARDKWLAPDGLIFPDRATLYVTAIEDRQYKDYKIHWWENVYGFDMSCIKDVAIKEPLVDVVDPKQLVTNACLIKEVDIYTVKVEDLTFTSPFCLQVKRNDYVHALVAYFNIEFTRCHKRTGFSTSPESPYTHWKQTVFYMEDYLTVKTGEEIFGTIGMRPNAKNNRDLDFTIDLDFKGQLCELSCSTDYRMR
mABHD4 FP = inhibits mouse alpha/beta hydrolase domain 4 | inhibition, % at 8.92 µM | purified mABHD4, FP-Rh probe fluorescence polarization | Q8VD66 | 370,000 tested, 0.54% active;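 active = inhibition exceeding the mean over every tested compound plus 3 SD, cut at about 30% in these data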;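 note: 0% = plate median of compound wells and 100% = S159A mutant with DMSO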
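Assay system: mABHD4 protein; medium: HEPES pH 7.0, NaCl, Pluronic buffer; dosing: 8.92 µM, single dose; schedule: 45 min + 60 min at 25 °C; signal: FP readout, ex 525 nm / em 598 nm; read-out: normalized percent inhibition of probe labeling; repeats: single replicate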
HTRA1 inhibitor = HTRA1 (human) protease inhibition; Q92743; recombinant HTRA1, FP-rhodamine activity-based probe, fluorescence polarization; inhibition, % at 5.96 µM; 340,000 tested, 0.5% active; AID 504803; in the data active = inhibition above about 36%;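 note: 0% = enzyme with DMSO and 100% = wells lacking enzyme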
TCR-CD3 inh = inhibitors of human TCR-CD3 interaction; TAMRA-labeled TCR probe fluorescence, biochemical; 360,000 tested, 0.37% active; inhibition, % at 9.4 µM; in the data active = inhibition above about 19%;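 note: recombinant mutant TCR 2C K166C tagged with TAMRA read by polarization; 0% = receptor in buffer alone and 100% = receptor with positive control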
SIAE inh conf = confirmation of human SIAE inhibitors; shares compounds with SIAE primary; SIAE FP-Rh activity-based probe, fluorescence polarization; inhibition, % at 9.66 µM; 2,300 tested, 13% active; AID 1117263;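 active = mean inhibition of the replicates above the hit cutoff set in the primary screen, cut at about 17% in these data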;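 note: 0% = SIAE with DMSO and probe and 100% = probe without SIAE; inhibitors lower polarization as more probe stays unbound to SIAE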
The depositor's hits bear a star; x = no result given.

SMILES | SIAE primary | PRMT1 FP inh | mABHD4 FP | HTRA1 inhibitor | TCR-CD3 inh | SIAE inh conf
COc1ccc(S(=O)(=O)N(C)C[C@H]2Oc3ccc(NC(=O)CCC(F)(F)F)cc3C(=O)N([C@H](C)CO)C[C@@H]2C)cc1 | 1.7 | 4.2 | 10.8 | -2.3 | 7.5 | x
CC(=O)NCc1ccc(-c2csc(-c3cccs3)n2)cc1 | -9.8 | -3.9 | -2.7 | -12.5 | 1.3 | x
CCC(=O)N1CCC(C(=O)NC2CCCc3ccccc32)CC1 (stereo unspecified) | 3.7 | 1.3 | -1.5 | x | x | x
O=C(/C=C/c1ccccc1)NC(=S)Nc1ccccc1O | 24.4* | 3.6 | 0.5 | -15.4 | 10.4 | -3.1
CN(C)c1ccc(-c2nc3cnccn3c2Nc2ccc3c(c2)OCCO3)cc1 | 6.5 | 4.3 | 3.4 | 0.0 | -5.1 | x
CC(C)(C)S(=O)(=O)N1Cc2ccc(CO)cc2[C@H]1CCO | 0.2 | 0.3 | 0.7 | 5.0 | 6.6 | x
CS(=O)(=O)N(CC(=O)N1CCN(Cc2ccccc2)CC1)c1ccccc1Br | 19.1* | 0.7 | 4.4 | 5.1 | -2.9 | 5.5
O=C(NS(=O)(=O)c1ccccc1[N+](=O)[O-])[C@H]1O[C@@H](n2ccc(=O)[nH]c2=O)[C@H](O)[C@@H]1O | 30.1* | -1.4 | -1.4 | x | 3.6 | 30.0*
Cc1cc(O)ccc1Nc1cc(-c2cccc(N(C)C)c2)ncn1 | 12.9 | 3.0 | 5.7 | x | 0.4 | x
COc1ccccc1N1CCN(/N=C/c2cc(OC)c(O)c(OC)c2)CC1 | 20.2* | 1.8 | 7.0 | 1.9 | -7.7 | -2.0
Cc1c(C(=O)Nc2ccc3c(c2)CCC3)cccc1[N+](=O)[O-] | 17.9* | -3.0 | 2.1 | -8.1 | -2.9 | -2.2
C[C@H](CO)N1C[C@H](C)[C@@H](CN(C)S(=O)(=O)c2ccccc2)Oc2ccc(NC(=O)Nc3ccc4c(c3)OCO4)cc2C1=O | 19.3* | -0.3 | 4.6 | 7.7 | 7.6 | 1.6
